Data on 2 compounds can be found in ChEMBL document CHEMBL1158537, “Antibacterial activities of aminoglycoside antibiotics-derived cationic amphiphiles. Polyol-modified neomycin B-, kanamycin A-, amikacin-, and neamine-based amphiphiles with potent broad spectrum antibacterial activity” (2010).

A word on the MIC: it is the smallest concentration in the dilution series that meets the test's criterion for growth inhibition.

The subject of experiment [1] is Escherichia coli. Briefly: Antibacterial activity against Escherichia coli CAN-ICU 63074 after 24 hrs by macrobroth dilution method. The following applies: CAN-ICU 63074, 24 h. The class given is functional. The method in brief: (§1)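 Broth macrodilution was run following CLSI methodology against ATCC reference strains and clinical isolates from the Canadian Intensive Care Unit (CAN-ICU) study, with Gram-positive and Gram-negative organisms tested. The value is the minimum inhibitory concentration, reported in μg/mL.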
For orientation: Dilution methods test growth across graded concentrations, often in twofold steps.

For another experiment, the system named is Klebsiella pneumoniae. Put plainly: Antibacterial activity against Klebsiella pneumoniae ATCC 13883 after 24 hrs by macrobroth dilution method. The following applies: ATCC 13883, 24 h.
Experiment [2] concerns Staphylococcus aureus. Put plainly: Antibacterial activity against Staphylococcus aureus ATCC 29213 after 24 hrs by macrobroth dilution method. The class given is functional. The following applies: ATCC 29213, 24 h. The method in brief:
(§2)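 Reference strains from the American Type Culture Collection were tested by broth macrodilution following CLSI methodology. The read-out was the minimum inhibitory concentration, reported in μg/mL. The same method was used for the Gram-positive and Gram-negative organisms.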

The subject of another experiment is Streptococcus pneumoniae. Briefly: Antibacterial activity against Streptococcus pneumoniae ATCC 49619 after 24 hrs by macrobroth dilution method. The class given is functional. The following applies: ATCC 49619, 24 h. In short, it runs like this:
as §1

Experiment [3] has as its system Escherichia coli. Briefly: Antibacterial activity against gentamicin-resistant Escherichia coli ATCC 6174 after 24 hrs by macrobroth dilution method. The class given is functional. The following applies: ATCC 6174, 24 h. In short, it runs like this:
as §2

In experiment [4] the test system is Staphylococcus aureus. Put plainly: Antibacterial activity against methicillin-resistant Staphylococcus aureus ATCC 33592 after 24 hrs by macrobroth dilution method. The class given is functional. The following applies: ATCC 33592, 24 h. The method in brief: as §2
Experiment [5] relates to Pseudomonas aeruginosa. Put plainly: Antibacterial activity against Pseudomonas aeruginosa ATCC 27853 after 24 hrs by macrobroth dilution method. The class given is functional. The following applies: ATCC 27853, 24 h. The method in brief: as §1
In experiment [6] the test system is Stenotrophomonas maltophilia. Briefly: Antibacterial activity against Stenotrophomonas maltophilia CAN-ICU 62585 after 24 hrs by macrobroth dilution method. The class given is functional. The conditions noted are these: CAN-ICU 62585, 24 h. The method in brief:
as §1

The test system of experiment [7] is Pseudomonas aeruginosa. Put plainly: Antibacterial activity against Pseudomonas aeruginosa CAN-ICU 62308 after 24 hrs by macrobroth dilution method. The class given is functional. The conditions noted are these: CAN-ICU 62308, 24 h. The method in brief: as §1
A further experiment concerns Acinetobacter baumannii. Put plainly: Antibacterial activity against Acinetobacter baumannii CAN-ICU 63169 after 24 hrs by macrobroth dilution method. The class given is functional. The following applies: CAN-ICU 63169, 24 h. In short, it runs like this: as §1
The subject of experiment [8] is Staphylococcus epidermidis. Briefly: Antibacterial activity against Staphylococcus epidermidis […] after 24 hrs by macrobroth dilution method. The class given is functional. In short, it runs like this: as §1
The test system of experiment [9] is Escherichia coli. Briefly: Antibacterial activity against Escherichia coli ATCC 25922 after 24 hrs by macrobroth dilution method. The class given is functional. The conditions noted are these: ATCC 25922, 24 h. In short, it runs like this: as §2
For experiment [10], the system named is Staphylococcus epidermidis. Put plainly: Antibacterial activity against methicillin-resistant Staphylococcus epidermidis ATCC 14990 after 24 hrs by macrobroth dilution method. The class given is functional. The conditions noted are these: ATCC 14990, 24 h.

A value given as a limit tells only on which side of the number the result lay.

In the case of `CC(C)(C)c1ccc(COC[C@H]2O[C@@H](O[C@@H]3[C@@H](OCc4ccc(C(C)(C)C)cc4)[C@H](N)C[C@H](N)[C@H]3O[C@H]3O[C@H](CN)[C@@H](OCc4ccc(C(C)(C)C)cc4)[C@H](OCc4ccc(C(C)(C)C)cc4)[C@H]3N)[C@H](OCc3ccc(C(C)(C)C)cc3)[C@@H]2O[C@H]2O[C@@H](CN)[C@@H](OCc3ccc(C(C)(C)C)cc3)[C@H](OCc3ccc(C(C)(C)C)cc3)[C@H]2N)cc1.O=C(O)C(F)(F)F`, the MIC against Escherichia coli [1] is 128 µg/mL; in the experiment on Klebsiella pneumoniae it was above 128 µg/mL; against Staphylococcus aureus [2], 128 µg/mL; in the experiment on Streptococcus pneumoniae, 256 µg/mL; in the experiment with Escherichia coli [3], 128 µg/mL; in the experiment with Staphylococcus aureus [4] it was 128 µg/mL. For the same compound, the MIC was 256 µg/mL in the experiment with Pseudomonas aeruginosa [5]; above 128 µg/mL in experiment [6]; 128 µg/mL against Pseudomonas aeruginosa [7]; above 128 µg/mL in the experiment on Acinetobacter baumannii; 64 µg/mL in experiment [8]; 128 µg/mL against Escherichia coli [9]. Inhibition of growth in experiment [10] (MIC) required 64 µg/mL.
Consider `NCC[C@H](OC(=O)Nc1ccccc1)C(=O)N[C@@H]1C[C@H](N)[C@@H](C[C@H]2O[C@H](CN)[C@@H](OC(=O)Nc3ccccc3)[C@H](OC(=O)Nc3ccccc3)[C@H]2OC(=O)Nc2ccccc2)[C@H](OC(=O)Nc2ccccc2)[C@H]1O[C@H]1O[C@H](COC(=O)Nc2ccccc2)[C@@H](OC(=O)Nc2ccccc2)[C@H](N)[C@H]1OC(=O)Cc1ccccc1.O=C(O)C(F)(F)F`, for which the MIC with Escherichia coli [1] amounted to 256 µg/mL; against Klebsiella pneumoniae it was 256 µg/mL; against Staphylococcus aureus [2] it was 8 µg/mL; in the experiment with Streptococcus pneumoniae, 32 µg/mL; in the experiment on Escherichia coli [3], 256 µg/mL; in the experiment on Staphylococcus aureus [4], 16 µg/mL. For the same compound, the MIC against Pseudomonas aeruginosa [5] was above 256 µg/mL; in [6] it was 128 µg/mL; in the experiment on Pseudomonas aeruginosa [7] it was 256 µg/mL; in the experiment on Acinetobacter baumannii, 256 µg/mL; in [8] it was 2 µg/mL; in the experiment with Escherichia coli [9], 256 µg/mL. The MIC in experiment [10] was 2 µg/mL.
